Measured values published in ChEMBL document CHEMBL1275591, “Cellular pharmacodynamics of the novel biaryloxazolidinone radezolid: studies with infected phagocytic and nonphagocytic cells, using Staphylococcus aureus, Staphylococcus epidermidis, Listeria monocytogenes, and Legionella pneumophila” (Antimicrob Agents Chemother, 2010).
Converted amounts (≈) assume the structure as drawn.

Assays:
[1] = system: Staphylococcus aureus; assay: Antimicrobial activity against methicillin-resistant, vancomycin intermediate Staphylococcus aureus NRS18 after 24 hrs; type: functional; details: NRS18, 24 h
[2] = system: Staphylococcus aureus; assay: Bacteriostatic activity against linezolid-susceptible Staphylococcus aureus SA238 infected in THP1 cells at pH 5.5 after 24 hrs; type: functional, THP-1
[3] = system: Listeria monocytogenes; assay: Bacteriostatic activity against Listeria monocytogenes EGD infected in THP1 cells after 24 hrs; type: functional, THP-1
Method in brief: (§1)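 Bacteria were phagocytosed by human THP-1 macrophage-like cells, then exposed to a range of drug concentrations for a fixed time: 24 h for S. aureus, S. epidermidis and L. monocytogenes, 48 h for L. pneumophila. Change in CFU versus the initial inoculum was fitted with a sigmoidal curve to give Emin, Emax (relative maximal efficacy), EC50 and static concentration (Cs).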

[4] = system: Staphylococcus aureus; assay: Antimicrobial activity against hospital acquired methicillin-resistant Staphylococcus aureus ATCC 33591 after 24 hrs; type: functional; details: ATCC 33591, 24 h
[5] = system: Staphylococcus aureus; assay: Antimicrobial activity against linezolid-susceptible Staphylococcus aureus SA238 infected in human osteoblasts cells assessed as log reduction in bacterial count after 24 hrs; type: functional
Method in brief: (§2)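 S. aureus was internalized by adherent nonphagocytic cells: Calu-3, HUVEC, keratinocytes on collagen-coated wells, osteoblasts, or rat embryo fibroblasts. Inoculum was 5 × 10^7 to 1 × 10^8 bacteria/ml with 2 h phagocytosis (HUVEC: 2 × 10^6/ml, 1 h). Cells were then exposed to graded drug concentrations for 24 h. CFU change versus the original inoculum was fitted sigmoidally for Emax and Cs.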

[6] = system: Staphylococcus epidermidis; assay: Antimicrobial activity against Staphylococcus epidermidis SA362 after 24 hrs; type: functional; details: SA362, 24 h
[7] = system: Staphylococcus aureus; assay: Bacteriostatic activity against linezolid-susceptible Staphylococcus aureus NRS384 infected in THP1 cells after 24 hrs; type: functional, THP-1
Method in brief: (§3)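 Human THP-1 myelomonocytic (macrophage-like) cells infected with S. aureus, then exposed 24 h to a range of antibiotic concentrations. CFU change was measured against the initial inoculum. A sigmoidal dose-response curve was fitted to give Emin, Emax and EC50, and the apparent static concentration (Cs) was taken from the fit.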

[8] = system: Staphylococcus aureus; assay: Bacteriostatic activity against linezolid-resistant Staphylococcus aureus SA238L infected in THP1 cells after 24 hrs; type: functional, THP-1; method in brief: as §3
[9] = system: Legionella pneumophila; assay: Bacteriostatic activity against Legionella pneumophila ATCC 33153 infected in THP1 cells after 48hrs; type: functional, THP-1; method in brief: as §1
[10] = system: Legionella pneumophila; assay: Antimicrobial activity against Legionella pneumophila ATCC 33153 after 48 hrs; type: functional; details: ATCC 33153, 48 h
[11] = system: Staphylococcus aureus; assay: Antimicrobial activity against linezolid resistant methicillin-susceptible Staphylococcus aureus SA040L after 24 hrs; type: functional
[12] = system: Staphylococcus aureus; assay: Antimicrobial activity against hospital acquired methicillin-resistant, vancomycin resistant Staphylococcus aureus VRS1 after 24 hrs; type: functional; details: VRS1, 24 h
[13] = system: Staphylococcus aureus; assay: Bacteriostatic activity against linezolid-susceptible Staphylococcus aureus SA238 infected in Calu-3 cells after 24 hrs; type: functional
Method in brief: (§4)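 Adherent nonphagocytic cells were infected at 5 × 10^7 to 1 × 10^8 bacteria/ml with 2 h phagocytosis. Cells used: Calu-3 bronchial epithelium grown in uncoated flasks, neonatal foreskin keratinocytes on collagen-coated wells, primary human osteoblasts, and primary rat embryo fibroblasts. Antibiotic was then given over a concentration range for 24 h. Cs came from a sigmoidal fit of CFU change.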

[14] = system: HUVEC; assay: Ratio of drug level for cellular to extracellular region of Staphylococcus aureus infected HUVEC cells at 4 mg/liter after 24 hrs; type: ADME, cell-based; details: human
Method in brief: (§5)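 Cells were exposed to [14C]radezolid for 2 or 24 h. Cell-associated drug in lysates was measured by liquid scintillation counting (detection limit 0.003 mg/liter; linear 0.01–0.78 mg/liter). Content was normalised to cell protein (Lowry). It was converted to apparent cellular concentration at 5 μl per mg protein and expressed relative to the extracellular concentration.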

[15] = system: HUVEC; assay: Ratio of drug level for cellular to extracellular region of Staphylococcus aureus infected HUVEC cells at 4 mg/liter after 2 hrs; type: ADME, cell-based; details: human; method in brief: as §5
[16] = system: Staphylococcus aureus; assay: Antimicrobial activity against linezolid-susceptible Staphylococcus aureus SA238 infected in THP1 cells assessed as log reduction in bacterial count after 24 hrs; type: functional, THP-1; method in brief: as §1
[17] = system: Staphylococcus aureus; assay: Antimicrobial activity against linezolid-resistant Staphylococcus aureus SA238L infected in Calu-3 cells assessed as log reduction in bacterial count after 24 hrs; type: functional; method in brief: as §2
[18] = system: Staphylococcus aureus; assay: Antimicrobial activity against linezolid-susceptible Staphylococcus aureus SA040 infected in THP1 cells after 24 hrs; type: functional, organism-based; details: SA040, THP-1, 24 h; method in brief: as §1
[19] = system: Staphylococcus aureus; assay: Antimicrobial activity against community acquired methicillin-resistant Staphylococcus aureus NRS192 after 24 hrs; type: functional; details: NRS192, 24 h
[20] = system: Staphylococcus aureus; assay: Antimicrobial activity against linezolid-susceptible Staphylococcus aureus ATCC 25923 infected in THP1 cells after 24 hrs; type: functional, organism-based; details: ATCC 25923, THP-1, 24 h; method in brief: as §1
[21] = system: Staphylococcus aureus; assay: Bacteriostatic activity against linezolid-resistant Staphylococcus aureus SA238L infected in Calu-3 cells after 24 hrs; type: functional; method in brief: as §4
[22] = system: Staphylococcus aureus; assay: Bacteriostatic activity against linezolid-resistant Staphylococcus aureus SA238L infected in HUVEC cells after 24 hrs; type: functional
Method in brief: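 HUVEC were grown in endothelial growth medium on gelatin-treated flasks. They were infected with 2 × 10^6 bacteria/ml for 1 h phagocytosis, then exposed 24 h to graded antibiotic concentrations. CFU change from the initial inoculum was fitted to a sigmoidal curve to obtain the static concentration (Cs).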

[23] = system: Staphylococcus aureus; assay: Antimicrobial activity against linezolid-resistant Staphylococcus aureus SA238L infected in HUVEC cells assessed as log reduction in bacterial count after 24 hrs; type: functional; method in brief: as §2
[24] = system: Staphylococcus aureus; assay: Antimicrobial activity against linezolid-resistant Staphylococcus aureus SA238L infected in THP1 cells after 24 hrs; type: functional, organism-based; details: THP-1, 24 h; method in brief: as §1
[25] = system: Staphylococcus aureus; assay: Antimicrobial activity against methicillin-susceptible Staphylococcus aureus ATCC 25923 after 24 hrs; type: functional; details: ATCC 25923, 24 h
[26] = system: Listeria monocytogenes; assay: Antimicrobial activity against Listeria monocytogenes EGD after 24 hrs; type: functional
[27] = system: Staphylococcus aureus; assay: Bacteriostatic activity against linezolid-susceptible Staphylococcus aureus ATCC 25923 infected in THP1 cells after 24 hrs; type: functional, THP-1; method in brief: as §3
[28] = system: Staphylococcus aureus; assay: Antimicrobial activity against linezolid-susceptible Staphylococcus aureus SA238 infected in human epidermal keratinocytes cells assessed as log reduction in bacterial count after 24 hrs; type: functional; method in brief: as §2
[29] = system: Staphylococcus aureus; assay: Antimicrobial activity against linezolid-resistant Staphylococcus aureus SA238L infected in human epidermal keratinocytes cells assessed as log reduction in bacterial count after 24 hrs; type: functional; method in brief: as §2
[30] = system: Staphylococcus aureus; assay: Antimicrobial activity against methicillin-resistant, vancomycin intermediate Staphylococcus aureus NRS52 after 24 hrs; type: functional; details: NRS52, 24 h
[31] = system: Staphylococcus aureus; assay: Bacteriostatic activity against linezolid-susceptible Staphylococcus aureus SA238 infected in THP1 cells at pH 7.4 after 24 hrs; type: functional, THP-1
[32] = system: Staphylococcus aureus; assay: Bacteriostatic activity against linezolid-susceptible Staphylococcus aureus SA238 infected in human epidermal keratinocytes cells after 24 hrs; type: functional; method in brief: as §4
[33] = system: Staphylococcus aureus; assay: Bacteriostatic activity against linezolid-susceptible Staphylococcus aureus SA040 infected in THP1 cells after 24 hrs; type: functional, THP-1; method in brief: as §3
[34] = system: Staphylococcus aureus; assay: Bacteriostatic activity against linezolid-susceptible Staphylococcus aureus ATCC 33591 infected in THP1 cells after 24 hrs; type: functional, THP-1; method in brief: as §3
[35] = system: Staphylococcus aureus; assay: Antimicrobial activity against linezolid-susceptible Staphylococcus aureus ATCC 25923 infected in THP1 cells assessed as log reduction in bacterial count after 24 hrs; type: functional, THP-1; method in brief: as §1
[36] = Ratio of drug level for cellular to extracellular region of Staphylococcus aureus infected human keratinocyte at 4 mg/liter after 24 hrs; type: ADME, cell-based; method in brief: as §5

## CC(=O)NC[C@H]1CN(c2ccc(-c3ccc(CNCc4cnn[nH]4)cc3)c(F)c2)C(=O)O1 [RADEZOLID]
[1]
  MIC: 0.25 µg/mL (≈ 0.57 µM)
[2]
  Activity: 0.06 mg/L
[3]
  Activity: 0.43 mg/L
[4]
  MIC: 0.5 µg/mL (≈ 1.14 µM)
[5]
  log10cfu: 0.6
[6]
  MIC: 0.25 µg/mL (≈ 0.57 µM)
[7]
  Activity: 0.32 mg/L
[8]
  Activity: 0.97 mg/L
[9]
  Activity: 0.36 mg/L
[10]
  MIC: 0.5 µg/mL (≈ 1.14 µM)
[11]
  MIC: 2 µg/mL (≈ 4.56 µM)
[12]
  MIC: 0.5 µg/mL (≈ 1.14 µM)
[13]
  Activity: 0.6 mg/L
[14]
  Ratio: 10.5
[15]
  Ratio: 9.5
[16]
  log10cfu: -0.79
[17]
  log10cfu: 0.6
[18]
  EC50: 0.09 µg/mL (≈ 0.205 µM)
[19]
  MIC: 0.5 µg/mL (≈ 1.14 µM)
[20]
  EC50: 0.24 µg/mL (≈ 0.547 µM)
[21]
  Activity: 0.6 mg/L
[22]
  Activity: 0.6 mg/L
[23]
  log10cfu: 0.6
[24]
  EC50: 0.29 µg/mL (≈ 0.661 µM)
[25]
  MIC: 0.25 µg/mL (≈ 0.57 µM)
[26]
  MIC: 0.03 µg/mL (≈ 0.0684 µM)
[27]
  Activity: 0.91 mg/L
[28]
  log10cfu: 0.6
[29]
  log10cfu: 0.6
[30]
  MIC: 2 µg/mL (≈ 4.56 µM)
[31]
  Activity: 1.04 mg/L
[32]
  Activity: 0.6 mg/L
[33]
  Activity: 0.21 mg/L
[34]
  Activity: 0.56 mg/L
[35]
  log10cfu: -0.57
[36]
  Ratio: 16.1
